Reference: article PMC5656813 (Arthritis & Rheumatology (Hoboken, N.j.), 2017)

What was measured:
[1] = system: RA patients; test: Study 2, treatment‐emergent adverse events; type: in vivo, human
In short: (§1)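 Both double-blind, placebo-controlled trials in RA patients on stable MTX. Oral capsules daily for 4 weeks, with 7–10-day follow-up: 200 mg once daily or 100 mg twice daily (study 1); 30, 75, 150 or 300 mg once daily (study 2). At every visit: AEs, vital signs, hematology, serum biochemistry, coagulation and urinalysis. EKG at baseline and follow-up, plus week 4 in study 1. Safety population, descriptive treatment-emergent AE summaries.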

[2] = system: healthy volunteers; details: cited from earlier work
[3] = system: RA patients; test: Studies 1 and 2, laboratory safety, hematology, vital signs, EKG; type: in vivo, human
In short: as §1

O=C(Nc1nc2cccc(-c3ccc(CN4CCS(=O)(=O)CC4)cc3)n2n1)C1CC1 [Filgotinib]
treatment-related TEAE: Abdominal discomfort ([1]; 30 mg once daily): 0 number (%) of patients
treatment-related TEAE: Abdominal pain, upper ([1]; 30 mg once daily): 0 number (%) of patients
treatment-related TEAE: Aspartate aminotransferase increased ([1]; 30 mg once daily): 1 (5.9) number (%) of patients
treatment-related TEAE: Blood amylase increased ([1]; 30 mg once daily): 0 number (%) of patients
treatment-related TEAE: Blood and lymphatic system disorders ([1]; 30 mg once daily): 0 number (%) of patients
treatment-related TEAE: Blood triglycerides increased ([1]; 30 mg once daily): 1 (5.9) number (%) of patients
treatment-related TEAE: Cystitis, noninfectious ([1]; 30 mg once daily): 0 number (%) of patients
treatment-related TEAE: Duodenogastric reflux ([1]; 30 mg once daily): 0 number (%) of patients
treatment-related TEAE: Ear and labyrinth disorders ([1]; 30 mg once daily): 0 number (%) of patients
treatment-related TEAE: Gastrointestinal disorders ([1]; 30 mg once daily): 1 (5.9) number (%) of patients
treatment-related TEAE: Gastrointestinal pain ([1]; 30 mg once daily): 0 number (%) of patients
treatment-related TEAE: General disorders and administration site reactions ([1]; 30 mg once daily): 0 number (%) of patients
treatment-related TEAE: Gingival bleeding ([1]; 30 mg once daily): 0 number (%) of patients
treatment-related TEAE: Infections and infestations ([1]; 30 mg once daily): 0 number (%) of patients
treatment-related TEAE: Laboratory findings ([1]; 30 mg once daily): 2 (11.8) number (%) of patients
treatment-related TEAE: Lipase increased ([1]; 30 mg once daily): 0 number (%) of patients
treatment-related TEAE: Musculoskeletal and connective tissue disorders ([1]; 30 mg once daily): 0 number (%) of patients
treatment-related TEAE: Nervous system disorders ([1]; 30 mg once daily): 0 number (%) of patients
treatment-related TEAE: Renal and urinary disorders ([1]; 30 mg once daily): 0 number (%) of patients
treatment-related TEAE: Abdominal discomfort ([1]; 75 mg once daily): 0 number (%) of patients
treatment-related TEAE: Abdominal pain, upper ([1]; 75 mg once daily): 0 number (%) of patients
treatment-related TEAE: Aspartate aminotransferase increased ([1]; 75 mg once daily): 0 number (%) of patients
treatment-related TEAE: Blood amylase increased ([1]; 75 mg once daily): 0 number (%) of patients
treatment-related TEAE: Blood and lymphatic system disorders ([1]; 75 mg once daily): 1 (4.5) number (%) of patients
treatment-related TEAE: Blood triglycerides increased ([1]; 75 mg once daily): 0 number (%) of patients
treatment-related TEAE: Cystitis, noninfectious ([1]; 75 mg once daily): 0 number (%) of patients
treatment-related TEAE: Duodenogastric reflux ([1]; 75 mg once daily): 1 (4.5) number (%) of patients
treatment-related TEAE: Ear and labyrinth disorders ([1]; 75 mg once daily): 0 number (%) of patients
treatment-related TEAE: Gastrointestinal disorders ([1]; 75 mg once daily): 2 (9.1) number (%) of patients
treatment-related TEAE: Gastrointestinal pain ([1]; 75 mg once daily): 0 number (%) of patients
treatment-related TEAE: General disorders and administration site reactions ([1]; 75 mg once daily): 0 number (%) of patients
treatment-related TEAE: Gingival bleeding ([1]; 75 mg once daily): 1 (4.5) number (%) of patients
treatment-related TEAE: Infections and infestations ([1]; 75 mg once daily): 0 number (%) of patients
treatment-related TEAE: Laboratory findings ([1]; 75 mg once daily): 0 number (%) of patients
treatment-related TEAE: Lipase increased ([1]; 75 mg once daily): 0 number (%) of patients
treatment-related TEAE: Musculoskeletal and connective tissue disorders ([1]; 75 mg once daily): 0 number (%) of patients
treatment-related TEAE: Nervous system disorders ([1]; 75 mg once daily): 0 number (%) of patients
treatment-related TEAE: Renal and urinary disorders ([1]; 75 mg once daily): 0 number (%) of patients
treatment-related TEAE: Abdominal discomfort ([1]; 150 mg once daily): 0 number (%) of patients
treatment-related TEAE: Abdominal pain, upper ([1]; 150 mg once daily): 0 number (%) of patients
treatment-related TEAE: Aspartate aminotransferase increased ([1]; 150 mg once daily): 0 number (%) of patients
treatment-related TEAE: Blood amylase increased ([1]; 150 mg once daily): 0 number (%) of patients
treatment-related TEAE: Blood and lymphatic system disorders ([1]; 150 mg once daily): 0 number (%) of patients
treatment-related TEAE: Blood triglycerides increased ([1]; 150 mg once daily): 0 number (%) of patients
treatment-related TEAE: Cystitis, noninfectious ([1]; 150 mg once daily): 0 number (%) of patients
treatment-related TEAE: Duodenogastric reflux ([1]; 150 mg once daily): 0 number (%) of patients
treatment-related TEAE: Ear and labyrinth disorders ([1]; 150 mg once daily): 0 number (%) of patients
treatment-related TEAE: Gastrointestinal disorders ([1]; 150 mg once daily): 1 (6.7) number (%) of patients
treatment-related TEAE: Gastrointestinal pain ([1]; 150 mg once daily): 0 number (%) of patients
treatment-related TEAE: General disorders and administration site reactions ([1]; 150 mg once daily): 0 number (%) of patients
treatment-related TEAE: Gingival bleeding ([1]; 150 mg once daily): 0 number (%) of patients
treatment-related TEAE: Infections and infestations ([1]; 150 mg once daily): 0 number (%) of patients
treatment-related TEAE: Laboratory findings ([1]; 150 mg once daily): 0 number (%) of patients
treatment-related TEAE: Lipase increased ([1]; 150 mg once daily): 0 number (%) of patients
treatment-related TEAE: Musculoskeletal and connective tissue disorders ([1]; 150 mg once daily): 0 number (%) of patients
treatment-related TEAE: Nervous system disorders ([1]; 150 mg once daily): 0 number (%) of patients
treatment-related TEAE: Renal and urinary disorders ([1]; 150 mg once daily): 0 number (%) of patients
treatment-related TEAE: Abdominal discomfort ([1]; 300 mg once daily): 0 number (%) of patients
treatment-related TEAE: Abdominal pain, upper ([1]; 300 mg once daily): 0 number (%) of patients
treatment-related TEAE: Aspartate aminotransferase increased ([1]; 300 mg once daily): 0 number (%) of patients
treatment-related TEAE: Blood amylase increased ([1]; 300 mg once daily): 0 number (%) of patients
treatment-related TEAE: Blood and lymphatic system disorders ([1]; 300 mg once daily): 0 number (%) of patients
treatment-related TEAE: Blood triglycerides increased ([1]; 300 mg once daily): 0 number (%) of patients
treatment-related TEAE: Cystitis, noninfectious ([1]; 300 mg once daily): 1 (5.0) number (%) of patients
treatment-related TEAE: Duodenogastric reflux ([1]; 300 mg once daily): 0 number (%) of patients
treatment-related TEAE: Ear and labyrinth disorders ([1]; 300 mg once daily): 0 number (%) of patients
treatment-related TEAE: Gastrointestinal disorders ([1]; 300 mg once daily): 2 (10.0) number (%) of patients
treatment-related TEAE: Gastrointestinal pain ([1]; 300 mg once daily): 1 (5.0) number (%) of patients
treatment-related TEAE: General disorders and administration site reactions ([1]; 300 mg once daily): 0 number (%) of patients
treatment-related TEAE: Gingival bleeding ([1]; 300 mg once daily): 0 number (%) of patients
treatment-related TEAE: Laboratory findings ([1]; 300 mg once daily): 0 number (%) of patients
treatment-related TEAE: Lipase increased ([1]; 300 mg once daily): 0 number (%) of patients
treatment-related TEAE: Musculoskeletal and connective tissue disorders ([1]; 300 mg once daily): 0 number (%) of patients
treatment-related TEAE: Nervous system disorders ([1]; 300 mg once daily): 0 number (%) of patients
treatment-related TEAE: Renal and urinary disorders ([1]; 300 mg once daily): 1 (5.0) number (%) of patients
inhibition of JAK pathways in PD assays ([2]; healthy volunteers, daily doses of ≥100 mg): Significant inhibition of JAK‐1 pathways but not JAK‐2
tolerability and safety in healthy volunteers ([2]; up to 10 days, doses up to 450 mg once daily): well tolerated and safe
Creatinine, mean change, day 28 ([3]; 30 mg once daily): 1.47 µmol/L
HDL cholesterol, mean change, day 28 ([3]; 30 mg once daily): 0.03 mmol/L
Hemoglobin, mean change, day 28 ([3]; 30 mg once daily): −0.3 gm/liter
LDL cholesterol, mean change, day 28 ([3]; 30 mg once daily): 0.25 mmol/L
Neutrophils, mean change, day 28 ([3]; 30 mg once daily): -6.5e+08 L⁻¹
Platelets, mean change, day 28 ([3]; 30 mg once daily): -1.8e+10 L⁻¹
Creatinine, mean change, day 28 ([3]; 75 mg once daily): 5.18 µmol/L
HDL cholesterol, mean change, day 28 ([3]; 75 mg once daily): 0.11 mmol/L
Hemoglobin, mean change, day 28 ([3]; 75 mg once daily): 2.0 gm/liter
LDL cholesterol, mean change, day 28 ([3]; 75 mg once daily): 0.14 mmol/L
Neutrophils, mean change, day 28 ([3]; 75 mg once daily): -7.4e+08 L⁻¹
Platelets, mean change, day 28 ([3]; 75 mg once daily): -3.5e+10 L⁻¹
Creatinine, mean change, day 28 ([3]; 100 mg twice daily): -6.98 µmol/L
HDL cholesterol, mean change, day 28 ([3]; 100 mg twice daily): 0.20 mmol/L
Hemoglobin, mean change, day 28 ([3]; 100 mg twice daily): 3.0 gm/liter
LDL cholesterol, mean change, day 28 ([3]; 100 mg twice daily): 0.07 mmol/L
Neutrophils, mean change, day 28 ([3]; 100 mg twice daily): -1.45e+09 L⁻¹
Platelets, mean change, day 28 ([3]; 100 mg twice daily): -3.5e+10 L⁻¹
Creatinine, mean change, day 28 ([3]; 150 mg once daily): 4.50 µmol/L
HDL cholesterol, mean change, day 28 ([3]; 150 mg once daily): 0.07 mmol/L
Hemoglobin, mean change, day 28 ([3]; 150 mg once daily): −1.0 gm/liter
LDL cholesterol, mean change, day 28 ([3]; 150 mg once daily): 0.01 mmol/L
Neutrophils, mean change, day 28 ([3]; 150 mg once daily): -1.37e+09 L⁻¹
Platelets, mean change, day 28 ([3]; 150 mg once daily): -3.2e+10 L⁻¹
increase in HDL at week 4 versus baseline ([3]; 200 mg): ~15%
Creatinine, mean change, day 28 ([3]; 200 mg once daily): 5.47 µmol/L
HDL cholesterol, mean change, day 28 ([3]; 200 mg once daily): 0.16 mmol/L
Hemoglobin, mean change, day 28 ([3]; 200 mg once daily): 7.8 gm/liter
LDL cholesterol, mean change, day 28 ([3]; 200 mg once daily): -0.25 mmol/L
Neutrophils, mean change, day 28 ([3]; 200 mg once daily): -1.21e+09 L⁻¹
Platelets, mean change, day 28 ([3]; 200 mg once daily): -3.3e+10 L⁻¹
increase in HDL at week 4 versus baseline ([3]; 300 mg): > 30%
Creatinine, mean change, day 28 ([3]; 300 mg once daily): 6.90 µmol/L
HDL cholesterol, mean change, day 28 ([3]; 300 mg once daily): 0.48 mmol/L
Hemoglobin, mean change, day 28 ([3]; 300 mg once daily): 4.4 gm/liter
LDL cholesterol, mean change, day 28 ([3]; 300 mg once daily): 0.37 mmol/L
Neutrophils, mean change, day 28 ([3]; 300 mg once daily): -1.13e+09 L⁻¹
Platelets, mean change, day 28 ([3]; 300 mg once daily): -5.8e+10 L⁻¹
decrease in neutrophils from baseline ([3]; doses of ≥75 mg): 14–24%
lymphocytes and lymphocyte subpopulations ([3]; during filgotinib treatment): unaffected
liver function tests (transaminases) ([3]; in vivo): lack of changes
neutropenia ([3]; in vivo): no neutropenia
reticulocytes ([3]; in vivo): absence of effects
vital signs values and EKG parameters ([3]; in vivo): No clinically relevant trends or changes
